Rows were chosen to be rich in hits. Some 2.1% of all compounds tested hit in one or more screens of this group.
eIF4H inh = inhibitors of RNA binding by human eIF4H; eIF4H fluorescence polarization binding assay; AID 2012; hit rate 0.94% among 290,000; inhibition, % at 35 µM; Q15056;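 also: calls also rest on retests at 20 µM and on dose response follow-up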
EBNA-1 inhibitor = blocks EBNA-1 binding to DNA; EBNA-1 DNA binding, fluorescence polarization; inhibition, % at 14.8 µM; hit rate 0.34% among 300,000; AID 1950; in the data active = inhibition above about 28%
PABP FP inh = PABP-poly(A) binding inhibition; PABP-poly(A) RNA binding, fluorescence polarization; inhibition, % at 35 µM; hit rate 1% among 290,000; P11940;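 also: calls also rest on retests at 20 µM and on dose response follow-up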
Target sequence (P11940 whole entry, looked up): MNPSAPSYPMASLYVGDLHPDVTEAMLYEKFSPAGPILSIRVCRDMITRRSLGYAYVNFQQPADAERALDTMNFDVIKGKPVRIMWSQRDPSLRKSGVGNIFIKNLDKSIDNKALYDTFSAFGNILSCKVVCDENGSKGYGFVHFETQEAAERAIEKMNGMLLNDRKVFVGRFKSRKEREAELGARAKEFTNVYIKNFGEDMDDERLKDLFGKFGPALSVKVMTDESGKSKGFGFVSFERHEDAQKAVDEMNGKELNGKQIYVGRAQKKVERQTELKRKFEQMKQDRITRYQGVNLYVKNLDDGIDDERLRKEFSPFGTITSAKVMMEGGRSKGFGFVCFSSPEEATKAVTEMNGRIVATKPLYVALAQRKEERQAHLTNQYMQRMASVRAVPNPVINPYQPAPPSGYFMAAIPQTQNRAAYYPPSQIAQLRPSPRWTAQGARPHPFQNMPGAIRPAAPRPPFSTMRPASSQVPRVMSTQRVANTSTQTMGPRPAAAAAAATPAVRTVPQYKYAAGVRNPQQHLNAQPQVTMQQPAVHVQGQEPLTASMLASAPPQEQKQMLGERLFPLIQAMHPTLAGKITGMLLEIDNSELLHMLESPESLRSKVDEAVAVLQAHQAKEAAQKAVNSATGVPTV
PABP1 MLLE inh = blocks PAM2 peptide binding to the PABP1 MLLE domain. P11940. GST-MLLE / FITC-PAM2 fluorescence polarization. inhibition, % at 20 µM. hit rate 0.36% among 360,000; in the data active = inhibition above about 35%, passing the limit was not always enough;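 also: plate controls were DMSO wells with GST-MLLE for no effect and wells lacking GST-MLLE protein for full effect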
HCV NS3 hel inh = blocks Hepatitis C virus NS3 helicase unwinding; NS3 helicase DNA unwinding, Cy5 molecular beacon fluorescence; inhibition, % at 10.9 µM; hit rate 0.56% among 290,000; AID 1800;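 active = inhibition above the mean of all tested compounds plus 3 SD, set per campaign, cut at about 35% in these data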;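 also: 0% = DMSO wells and 100% = thioflavine S control wells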
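Assay system: hepatitis C virus NS3 helicase domain fragment enzyme. Also added: annealed dual-labelled DNA beacon duplex, ATP-started. Timing: 1 h reaction at 25 °C, ATP-initiated. Technique: Cy5 fluorescence at 0 and 60 min, beacon hairpin quenching. Evaluation: % inhibition of unwinding. Replication: one well per compound.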
ZTA DNA inh = ZTA (EBV) inhibition in EBNA-1 counter-screen. P03206. AID 2234. inhibition, % at 11 µM. ZTA-DNA binding, fluorescence polarization. hit rate 0.15% among 320,000; in the data active = inhibition above about 33%
ZTA inh confirm = confirmation of Epstein-Barr virus ZTA DNA binding inhibitors; shares compounds with ZTA DNA inh; Zta-ZRE DNA binding, fluorescence polarization; inhibition, % at 11.1 µM; hit rate 30% among 320; AID 2361;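 active = mean inhibition across triplicate runs above the hit threshold derived for the original primary screen, cut at about 33% in these data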;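 also: 0% = Zta with DMSO and 100% = wells lacking Zta protein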
EBNA-1 counter = EBNA-1 DNA binding inhibition, counter-screen for ZTA. fluorescence polarization. inhibition, % at 14.8 µM. shares compounds with ZTA DNA inh. 320 tested, under 10 active
The depositor's hits bear a star; . = not tested or not shown. Unless noted, no rule for the calls is given here.

SMILES	eIF4H inh	EBNA-1 inhibitor	PABP FP inh	PABP1 MLLE inh	HCV NS3 hel inh	ZTA DNA inh	ZTA inh confirm	EBNA-1 counter
CCCn1c(=S)[nH]c2cc(C(=O)N3CCN(c4ccccc4)CC3)ccc2c1=O	.	.	.	-115	.	.	.	.
CCOC(=O)Cc1csc(NC(=O)c2csc(C)c2)n1	-2	5	0	6	4	9	.	.
Cc1nc(-c2ccc(S(=O)(=O)N3CCN(C(c4ccccc4)c4ccccc4)CC3)s2)cs1	0	-4	1	6	14	6	.	.
CCn1c(CSc2nccn2C)nc2cc(C(=O)O)ccc21	115*	4	126*	51*	18	38*	28	16
CC1(C(=O)N(CC(=O)NC2CCCC2)Cc2ccc(Cl)cc2)CC(=O)N=C2C=CC=CN21 (configuration not stated)	7	-10	7	-22	0	-6	.	.
CCOc1ccc2c(=O)c(Oc3ccccc3)c(C)oc2c1	-7	-16	2	-21	-7	139*	-6	-10
CN(C(=O)c1cccnc1)c1nnc(-c2ccccn2)s1	-1	9	-6	-18	-1	8	.	.
COc1ccc(-c2coc3c(CN4CCCCC4)c(O)c(CN4CCCCC4)c(O)c3c2=O)cc1	2	-4	-8	.	-49	73*	2	-10
CC(C)(C)c1ccc2c(c1)OC(C(=O)N/N=C\c1ccncc1)CO2 (configuration not stated)	-9	-17	0	-6	-1	-3	.	.
CCOC(=O)C1(Cc2cccc(OC)c2)CCN(CC=C(C)C)CC1	-5	-1	4	0	-2	95*	-2	-5

Compound activity deposited in PubChem by several laboratories.
